From ChEMBL document CHEMBL1139530, “Synthesis and antibacterial properties of novel hydrolyzable cationic amphiphiles. Incorporation of multiple head groups leads to impressive antibacterial activity” (2005)

Assays:
Assay type in all cases: functional
Enterococcus faecalis = experiment: Minimum bactericidal concentration against Enterococcus faecalis
How it was run: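 Spread-plate MBC in LB broth (pH ≈7). E. faecalis came from a blood agar colony and was grown 12 h at 37 °C with shaking to 10⁷-10⁸ cells/mL. Amphiphile was added from a sterile-water stock, with water as the control, then incubated 5 h at 37 °C with shaking. Dilutions were plated on LB agar for 24 h at 37 °C. MBC is the lowest concentration giving no colonies; the value is the mean of three experiments.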

Staphylococcus aureus = experiment: Minimum bactericidal concentration against Staphylococcus aureus
How it was run: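 S. aureus came from a blood agar colony and was grown in LB for 10 h at 37 °C with shaking to 10⁹-10¹⁰ cells/mL. Cells were exposed 5 h at 37 °C with shaking to amphiphile from a sterile-water stock, with water as the control. Dilutions were plated on LB agar for 24 h at 37 °C. MBC is the lowest concentration giving no colonies, averaged over three separate experiments.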

Escherichia coli = experiment: Minimum bactericidal concentration against Escherichia coli
How it was run: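 E. coli from a freeze-dried ampule was streaked on LB agar (37 °C, 24 h), and a single colony was grown in LB for 10 h at 37 °C with shaking to 10⁸-10⁹ cells/mL. Amphiphile from a sterile-water stock, or water as the control, was incubated 5 h at 37 °C with shaking. Dilutions were spread on LB agar for 24 h at 37 °C. MBC is the lowest concentration with no colonies, averaged over three experiments.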

Shigella sonnei = experiment: Minimum bactericidal concentration against Shigella sonnei
How it was run: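 A single S. sonnei colony was grown in LB for 12 h at 37 °C with shaking to 10⁷-10⁸ cells/mL, then exposed in tubes to amphiphile from a sterile-water stock, or water as the control, for 5 h at 37 °C with shaking. Diluted samples were spread on LB agar and incubated 24 h at 37 °C. MBC is the lowest concentration leaving no colonies; the value is the mean of three experiments.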

Compound | MBC (Enterococcus faecalis) [µM] | MBC (Staphylococcus aureus) [µM] | MBC (Escherichia coli) [µM] | MBC (Shigella sonnei) [µM]
CCCCCCCCCCCCCCC(COC(=O)C[N+](C)(C)C)(COC(=O)C[N+](C)(C)C)COC(=O)C[N+](C)(C)C | 9 | 11.3 | 7.3 | 9.6
Hexadecyl-trimethyl-ammonium bromide | 18.5 | 18.9 | 16.9 | 18.3
CCCCCCCCCCCCCCC(COC(=O)C[n+]1ccccc1)COC(=O)C[n+]1ccccc1 | 10.4 | 13.9 | 8.2 | 8.9
CCCCCCCCCCCCCCC(COC(=O)C[n+]1ccccc1)(COC(=O)C[n+]1ccccc1)COC(=O)C[n+]1ccccc1 | 4.9 | 5.2 | 6.5 | 3.5
CCCCCCCCCCCCCCCC[n+]1ccccc1 [CETYLPYRIDINIUM BROMIDE] | 16.3 | 15.6 | 10.4 | 12.4
CCCCCCCCCCCCCCCCOC(=O)C[N+](C)(C)C | 22.5 | 24.5 | 20.6 | 33.8
CCCCCCCCCCCCCCC(COC(=O)C[N+](C)(C)C)COC(=O)C[N+](C)(C)C | 12 | 15.1 | 9.7 | 14.9
